# Results from different studies.
# Cell line: PC-3
# Effect on: cell growth or viability
SMILES,assay,setting,endpoint,value
COc1cc2ncnc(Nc3ccc(F)c(Cl)c3)c2cc1NC(=O)N/N=C/CN1CCCC1,MTT,72 h,IC50,2550 nM
COc1ccc(C(=O)/C=C/c2ccccc2Br)cc1S(N)(=O)=O,SRB,48 h,GI50,4300 nM
COc1cccc(NC(=O)CN2C(=O)/C(=C/c3ccco3)SC2=S)c1,MTT,10 µM,inhibition,8.63%
COc1cc(-c2ccc(-c3ccc(C(=N)N)nc3)s2)cc(OC)c1OC,,,GI50,3110 nM
O=C(CN1C(=O)/C(=C/c2ccc(O)cc2)SC1=S)Nc1ccccc1,MTT,10 µM,inhibition,24.9%
O=C(c1ccccc1)c1cccc(NC(=O)C2CCCN(C(=O)c3cc(C(F)(F)F)cc(C(F)(F)F)c3)C2)c1 (centres unmarked),WST-1,100 µM,inhibition,0%
O=C(CN1C(=O)/C(=C/c2ccccc2F)SC1=S)Nc1ccccc1,MTT,10 µM,inhibition,16.8%
COc1ccc(C(=O)/C=C/c2cccc3ccccc23)cc1S(N)(=O)=O,SRB,48 h,GI50,2300 nM
COc1c(C)cnc(COc2ccc(NC(=O)Nc3cc(F)cc(F)c3)cc2)c1C,MTT,72 h,IC50,57600 nM
CN1CCN(CCCn2cccc2/C=N/NC(=O)Nc2cc3c(Nc4ccc(F)c(Cl)c4)ncnc3cc2O[C@H]2CCOC2)CC1,MTT,72 h,IC50,2060 nM
CC(C)(C)OC(=O)c1cccc(NC(=O)C2CCCN(C(=O)c3cc(C(F)(F)F)cc(C(F)(F)F)c3)C2)c1 (centres unmarked),WST-1,100 µM,inhibition,0%
O=C(N/N=C/CN1CCCC1)Nc1cc2c(Nc3ccc(F)c(Cl)c3)ncnc2cc1O[C@H]1CCOC1,MTT,72 h,IC50,3890 nM
O=C(Nc1cccc(N2CCCC2=O)c1)C1CCCN(C(=O)c2cc(C(F)(F)F)cc(C(F)(F)F)c2)C1 (centres unmarked),WST-1,100 µM,inhibition,0%
C#CC[C@]1(O)C[C@@H]2c3cc(OCc4cc(C)cc(C)c4)c(OCc4cc(C)cc(C)c4)cc3CCN2[C@@H](C)C1,MTT,,IC50,523 nM
COc1cccc(NC(=O)CN2C(=O)/C(=C/c3ccc(F)cc3)SC2=S)c1,MTT,10 µM,inhibition,13%
N#Cc1cccc(NC(=O)C2CCCN(C(=O)c3cc(C(F)(F)F)cc(C(F)(F)F)c3)C2)c1 (centres unmarked),WST-1,100 µM,inhibition,0%
Cc1cc(C)cc(COc2cc3c(cc2OCc2cc(C)cc(C)c2)[C@H]2C[C@](O)(Cc4cn(Cc5ccc6ccccc6c5)nn4)C[C@H](C)N2CC3)c1,MTT,,IC50,264 nM
O=C(CN1C(=O)/C(=C/c2ccc[nH]2)SC1=S)Nc1ccccc1,MTT,10 µM,inhibition,22.7%
COc1ccc(C(=O)/C=C/c2cccc(Br)c2)cc1S(N)(=O)=O,SRB,48 h,GI50,2000 nM
CCN(CC)CCn1cccc1/C=N/NC(=O)Nc1cc2c(Nc3ccc(F)c(Cl)c3)ncnc2cc1O[C@H]1CCOC1,MTT,72 h,IC50,150 nM
COCCCOc1ccnc(COc2ccc(NC(=O)Nc3ccc(OC)cc3)cc2)c1C,MTT,72 h,IC50,47200 nM
C=CS(=O)(=O)Nc1ccc(CCn2cc(C[C@@]3(O)C[C@@H]4c5cc(OCc6cc(C)cc(C)c6)c(OCc6cc(C)cc(C)c6)cc5CCN4[C@@H](C)C3)nn2)cc1,MTT,,IC50,1730 nM
O=C(CN1C(=O)/C(=C/c2cccc(Br)c2)SC1=S)Nc1ccccc1,MTT,10 µM,inhibition,27.3%
Cc1ncsc1-c1ccc(CNC(=O)[C@@H]2C[C@@H](O)CN2C(=O)[C@@H](NC(=O)CCCCCCCCCC(=O)N2CCN(CC[C@H](NC(=O)C3(N)CCN(c4ncnc5[nH]ccc45)CC3)c3ccc(Cl)cc3)CC2)C(C)(C)C)cc1,,72 h,GI50,180 nM
O=C(Nc1cccc(Oc2nccc(C(F)(F)F)c2Cl)c1)C1CCCN(C(=O)c2cc(C(F)(F)F)cc(C(F)(F)F)c2)C1 (centres unmarked),WST-1,100 µM,inhibition,0%
COc1ccc(C(=O)/C=C/c2cccnc2)cc1S(N)(=O)=O,SRB,48 h,GI50,16600 nM
CCN(CC)CCCn1cccc1/C=N/NC(=O)Nc1cc2c(Nc3ccc(F)c(Cl)c3)ncnc2cc1OC,MTT,72 h,IC50,1180 nM
O=C(CN1C(=O)/C(=C/c2ccco2)SC1=S)Nc1ccccc1,MTT,10 µM,inhibition,23.1%
CC/C(=C(\c1ccccc1)c1ccc(OCCN(C)C)cc1)c1ccccc1,ATP luminescence,72 h,EC90,31000 nM
O=C(N/N=C/c1cccn1CCN1CCCC1)Nc1cc2c(Nc3ccc(F)c(Cl)c3)ncnc2cc1O[C@H]1CCOC1,MTT,72 h,IC50,1900 nM
COc1ccnc(COc2ccc(NC(=O)Nc3ccc(Cl)cc3)cc2)c1OC,MTT,72 h,IC50,> 100000 nM
O=C(CN1C(=O)/C(=C/c2ccc(C(F)(F)F)cc2)SC1=S)Nc1ccccc1,MTT,10 µM,inhibition,32.1%
